Test results: ChEMBL document CHEMBL5712922, “Synergistic effects of type I PRMT and PARP inhibitors against non-small cell lung cancer cells” (Clin Epigenetics, 2021)
Structures can show the parent of a compound that is named as a salt. Active and inactive are the calls of the source. No cut-off for these calls is given here.

Experiments:
A549 [1] = assay: Synergistic antiproliferative activity against human A549 cells pretreated with MS023 for 24 hrs followed by compound addition at 10 uM measured after for 24 hrs relative to control; type: functional
In short: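 A549 seeded 20K/well; next day 16.5 μM MS023 or DMSO for 24 h, then 181 epigenetic library drugs at 10 μM for 24 h. Viability by Viacount flow cytometry after trypsinization; heat-killed well as total death control. Synergy Index = (monotherapy viability × MS023 viability effect)/combination viability; also synergy percentage (1 − 1/SI)×100.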

A549 [2] = assay: Antiproliferative against human A549 cells assessed as viable cells pretreated with MS023 for 24 hrs followed by compound addition at 10 uM measured after for 24 hrs relative to control; conditions: A549, 24 h, read-out: Activity
A549 [3] = assay: Antiproliferative against human A549 cells expressing MTAP clone 1 assessed as […] treated for 7 days with replenishment of medium for every 48 hrs by MTT assay (reference value: 4.4 uM); type: functional, cell-based
In short: (§1)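 Parental, empty-vector (pLoc) or MTAP-re-expressing lentiviral clone cells (blasticidin 3 µg/ml selected) seeded day 0; MS023 (0.2–2 μM final) and/or BMN-673 (0.3–50 nM final) or DMSO added after 16 h, replenished with medium every 48 h. Day 7: MTT reagent 3 h at 37 °C, solvent, absorbance 590 nm; triplicates; percent death = 1 − (treated/DMSO).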

A549 [4] = assay: Antiproliferative against human A549 cells assessed as reduction in cell viability at 16.5 uM for 24 hrs relative to control; type: functional
In short: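 A549 cells exposed to MS023 for 24 h in dose–response; viability read by flow cytometry with Viacount dye reagent distinguishing viable, pre-apoptotic and dead cells.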

A549 [5] = assay: Antiproliferative against human A549 cells expressing MTAP clone 2 assessed as […] treated for 7 days with replenishment of medium for every 48 hrs by MTT assay (reference value: 4.4 uM); type: functional, cell-based
SK-LU-1 [6] = assay: Antiproliferative against human SK-LU-1 cells expressing MTAP clone 1 assessed as […] treated for 7 days with replenishment of medium for every 48 hrs by MTT assay (reference value: 16.3 uM); type: functional, cell-based
SK-LU-1 [7] = assay: Antiproliferative against human SK-LU-1 cells expressing MTAP clone 2 assessed as […] treated for 7 days with replenishment of medium for every 48 hrs by MTT assay (reference value: 16.3 uM); type: functional, cell-based
HCC4006 [8] = assay: Antiproliferative against human HCC4006 cells expressing MTAP clone 1 assessed as […] treated for 7 days with replenishment of medium for every 48 hrs by MTT assay (reference value: 0.24 uM); type: functional, cell-based; in short: as §1
HCC4006 [9] = assay: Antiproliferative against human HCC4006 cells expressing MTAP clone 2 assessed as […] treated for 7 days with replenishment of medium for every 48 hrs by MTT assay (reference value: 0.24 uM); type: functional, cell-based; in short: as §1
A549 [10] = assay: Induction of DNA damage in human A549 cells at 2 uM for 7 days by gamma-H2AX analysis; type: functional, cell-based; conditions: time 7.0 day
In short: (§2)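 A549 cells grown on coverslips under MTT treatment conditions (inhibitors replenished every 48 h) for 7 days with MS023 (0.2–2 µM) and/or BMN-673 (50 nM); fixed in 4% paraformaldehyde, Triton-permeabilized, stained with anti-γ-H2AX (1:1000, 16 h, 4 °C) and Alexa488 secondary, DAPI counterstain. ≥200 cells imaged; fraction with >5 foci reported; unpaired t tests.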

A549 [11] = assay: Induction of DNA damage in human A549 cells assessed as increase in stained cells at 0.2 uM for 7 days by gamma-H2AX analysis (reference value: 3.9%); type: functional; conditions: time 7 day; in short: as §2
A549 [12] = assay: Induction of DNA damage in human A549 cells assessed as increase in stained cells at 2 uM for 7 days by gamma-H2AX analysis (reference value: 3.9%); type: functional; conditions: time 7 day; in short: as §2
A549 [13] = assay: Antiproliferative against human A549 cells expressing MTAP clone 1 assessed as […] treated at 25 to 50 nM for 7 days in presence of MS023 with replenishment of medium for every 48 hrs by MTT assay relative to control; type: functional; parameters: scale not given: the % may be the effect or the level left; conditions: dose 25-50 nM, time 7 day
A549 [14] = assay: Antiproliferative against human A549 cells expressing MTAP clone 2 assessed as […] treated at 25 to 50 nM for 7 days in presence of MS023 with replenishment of medium for every 48 hrs by MTT assay relative to control; type: functional; parameters: scale not given: the % may be the effect or the level left; conditions: dose 25-50 nM, time 7 day
A549 [15] = assay: Induction of cell death in human A549 cells at 0.3 nM in presence of 2 uM MS023 by viacount reagent based analysis; type: functional
A549 [16] = assay: Induction of cell death in human A549 cells assessed as bliss energy score at 0.3 nM in presence of EPZ 15666 by viacount reagent based analysis; type: functional
A549 [17] = assay: Induction of cell death in human A549 cells assessed as bliss energy score at 0.3 nM in presence of GSK 591 by viacount reagent based analysis; type: functional
A549 [18] = assay: Induction of DNA damage in human A549 cells at 50 nM for 7 days by gamma-H2AX analysis; type: functional, cell-based; conditions: time 7.0 day; in short: as §2
A549 [19] = assay: Induction of DNA damage in human A549 cells at 50 nM in presence of MS023 for 7 days by gamma-H2AX analysis; type: functional, cell-based; conditions: time 7.0 day; in short: as §2
A549 [20] = assay: Induction of DNA damage in human A549 cells assessed as increase in stained cells at 1 nM for 7 days by gamma-H2AX analysis (reference value: 3.9%); type: functional; conditions: time 7 day
A549 [21] = assay: Induction of DNA damage in human A549 cells assessed as increase in stained cells at 50 nM for 7 days by gamma-H2AX analysis (reference value: 3.9%); type: functional; conditions: time 7 day; in short: as §2
A549 [22] = assay: Induction of DNA damage in human A549 cells assessed as increase in stained cells at 50 nM for 7 days in presence of MS023 by gamma-H2AX analysis (reference value: 3.9%); type: functional; conditions: time 7 day; in short: as §2
PEO1 [23] = assay: Antiproliferative activity against BRCA2 deficient human PEO1 cells at 3.75 to 60 nM; type: functional, cell-based; conditions: dose 3.75-60 nM
In short: (§3)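 PEO1 and PEO4 ovarian cells seeded 3,000/well; treated one day after plating with MS023 and/or BMN-673 or DMSO vehicle, medium with inhibitors replenished every 48 h. Six days after first treatment, nuclei stained with Hoechst 33342 (10 µg/ml final, 30 min) and counted by plate imaging; counts normalized to DMSO wells. Combination effect expressed as Bliss score.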

PEO1 [24] = assay: Antiproliferative activity against BRCA2 deficient human PEO1 cells at 3.75 to 60 nM in presence of MS023; type: functional, cell-based; conditions: dose 3.75-60 nM; in short: as §3
PEO4 [25] = assay: Antiproliferative activity against human PEO4 cells expressing BRCA2 mutant at 3.75 to 60 nM; type: functional, cell-based; conditions: dose 3.75-60 nM; in short: as §3
PEO4 [26] = assay: Antiproliferative activity against human PEO4 cells expressing BRCA2 mutant at 3.75 to 60 nM in presence of MS023; type: functional, cell-based; conditions: dose 3.75-60 nM; in short: as §3
[27] = Antiproliferative activity against human PEO4 cells expressing BRCA2 mutant assessed as bliss energy score at 3.75 to 60 nM in presence of MS023; type: functional; conditions: dose 3.75-60 nM; in short: as §3
PEO1 [28] = assay: Antiproliferative activity against BRCA2 deficient human PEO1 cells assessed as bliss energy score at 3.75 to 60 nM in presence of MS023; type: functional; conditions: dose 3.75-60 nM; in short: as §3
A549 [29] = assay: Antiproliferative against human A549 cells assessed as killed cells at 0.3 nM treated for 7 days in presence of MS023 with replenishment of medium for every 48 hrs by MTT assay relative to control; conditions: time 7 day

For `C[C@]1(c2nc3c(C(N)=O)cccc3[nH]2)CCCN1` [VELIPARIB], the Activity (A549 [1]) was 98% and the viability at 10 µM (A549 [2]) was 54.2%.
For `CNCc1ccc(-c2[nH]c3cc(F)cc4c3c2CCNC4=O)cc1` [RUCAPARIB], the Activity (A549 [1]) was 24% and the viability at 10 µM (A549 [2]) was 54.2%.
With `CN(C)CC(=O)Nc1ccc2[nH]c(=O)c3ccccc3c2c1.Cl` [PJ34] the Activity (A549 [1]) was 21% and the viability at 10 µM (A549 [2]) was 54.2%.
`NC(=O)c1ccc(I)c([N+](=O)[O-])c1` [INIPARIB] showed an Activity (A549 [1]) of 15% and a viability at 10 µM (A549 [2]) of 54.2%.
Compound `COC1CCN(C(=O)c2cc(Cc3n[nH]c(=O)c4ccccc34)ccc2F)CC1` [AZD2461] has an Activity (A549 [1]) of 67% and a viability at 10 µM (A549 [2]) of 54.2%.
Work on `CC(C)Oc1ccc(-c2c[nH]cc2CN(C)CCN)cc1` yielded an IC50 (A549 [3]) of 5.1 µM, an Activity (A549 [4]) of 23% and an IC50 (A549 [5]) of 13.4 µM. For the same compound, the IC50 (SK-LU-1 [6]) was 36.7 µM, the IC50 (SK-LU-1 [7]) was 41 µM and the IC50 (HCC4006 [8]) was 0.47 µM. For the same compound, the IC50 (HCC4006 [9]) was 0.56 µM, the Activity (A549 [10]) was “Active” and the Activity (A549 [11]) was 19.6%. It also gave an Activity (A549 [12]) of 27.6%.
Work on `Cc1ccc(S(=O)(=O)O)cc1.NC(=O)c1cccc2cn(-c3ccc([C@@H]4CCCNC4)cc3)nc12` yielded an Activity (A549 [1]) of 11% and a viability at 10 µM (A549 [2]) of 54.2%.
For `Cn1ncnc1[C@H]1c2n[nH]c(=O)c3cc(F)cc(c23)N[C@@H]1c1ccc(F)cc1` [TALAZOPARIB], the Activity (A549 [13]) was 50%, the Activity (A549 [14]) was 50% and the Activity (A549 [15]) was “Active”. The Activity (A549 [16]) was 13.506, the Activity (A549 [17]) was 19.892 and the Activity (A549 [18]) was “Active”. For the same compound, the Activity (A549 [19]) was “Active”, the Activity (A549 [20]) was 24.8% and the Activity (A549 [21]) was 40.4%. The Activity (A549 [22]) was 69.5%, the Activity (PEO1 [23]) was “Active” and the Activity (PEO1 [24]) was “Active”. The Activity (PEO4 [25]) was “inactive”, the Activity (PEO4 [26]) was “Active” and the Activity [27] was 21.64. The Activity (PEO1 [28]) was 17.98 and the Activity (A549 [29]) was >80%.
`O=C(/C=C/N1C[C@H]2C[C@@H]1CN2c1ccccn1)c1ccccc1O` gave a viability at 10 µM (A549 [2]) of 54.2%.
`Cn1cc(CNCC2CCN(c3ncc(C(=O)NO)cn3)CC2)c2ccccc21` [QUISINOSTAT HYDROCHLORIDE] gave a viability at 10 µM (A549 [2]) of 54.2%.
Work on `O=C(Nc1ccccc1-c1cn2c(CN3CCNCC3)csc2n1)c1cnc2ccccc2n1` yielded a viability at 10 µM (A549 [2]) of 54.2%.
Compound `N#CC[C@H](C1CCCC1)n1cc(-c2ncnc3[nH]ccc23)cn1` [RUXOLITINIB] has a viability at 10 µM (A549 [2]) of 54.2%.
`Cc1cc(C)c(CNC(=O)c2cc(-c3ccc(N4CCN(C)CC4)nc3)cc3c2c(C)cn3C(C)C)c(=O)[nH]1` gave a viability at 10 µM (A549 [2]) of 54.2%.
Work on `O=C(c1ccc(/C=C/c2n[nH]c3ccccc23)cc1)N1CCNCC1` [KW-2449] yielded a viability at 10 µM (A549 [2]) of 54.2%.
`CC(C)N(C[C@H]1O[C@@H](n2cnc3c(N)ncnc32)[C@H](O)[C@@H]1O)[C@H]1C[C@@H](CCc2nc3cc(C(C)(C)C)ccc3[nH]2)C1` [PINOMETOSTAT] showed a viability at 10 µM (A549 [2]) of 54.2%.
Compound `COc1cc(Nc2ncc3c(n2)-c2ccc(Cl)cc2C(c2c(F)cccc2OC)=NC3)ccc1C(=O)O` [ALISERTIB] has a viability at 10 µM (A549 [2]) of 54.2%.
Compound `Cc1cc(N2C[C@@H](C)N[C@@H](C)C2)ncc1-c1ccc(-c2nc3c(ccn3C)c(=O)[nH]2)cc1` has a viability at 10 µM (A549 [2]) of 54.2%.
